In assay [1] the target is T1, Type-1 angiotensin II receptor A (Rattus norvegicus) (UniProt P25095).
T1 sequence (whole entry): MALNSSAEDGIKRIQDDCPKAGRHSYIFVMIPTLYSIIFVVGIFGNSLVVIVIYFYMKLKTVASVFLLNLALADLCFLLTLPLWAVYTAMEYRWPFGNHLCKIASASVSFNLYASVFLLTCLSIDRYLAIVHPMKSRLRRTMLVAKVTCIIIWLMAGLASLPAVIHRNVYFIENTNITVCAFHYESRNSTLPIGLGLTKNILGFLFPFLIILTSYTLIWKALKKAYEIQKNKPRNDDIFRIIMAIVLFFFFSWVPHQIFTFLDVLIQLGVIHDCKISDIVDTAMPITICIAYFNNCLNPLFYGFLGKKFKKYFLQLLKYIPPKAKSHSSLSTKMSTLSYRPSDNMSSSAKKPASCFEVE
Put plainly: (§1) Antagonist activity at AT1 receptor in rat aorta. The assay is classed as functional, tissue-based.

Assay [2] deals with T2, Type-1 angiotensin II receptor A (Rattus norvegicus, UniProt P25095).
T2 sequence (P25095 whole entry): T1 sequence (whole entry)
The description is as §1. In kind it is functional, tissue-based. The settings on record: read-out: pA2 (converted).

For assay [3], the system named is Rattus norvegicus. Nature of the assay: Antihypertensive activity against desoxycortisone-induced hypertension in rat assessed as decrease in mean arterial blood pressure at 3 mg/kg, ip. In kind it is functional, Artery. The settings on record: route intraperitoneal. The method in brief:
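Hypertension induced in rats with desoxycortisone acetate 40 mg kg-1 s.c. Mean arterial blood pressure recorded through a carotid artery cannula connected to a pressure transducer. Test agents were given intraperitoneally. The dose-finding series used 0.1–30.0 mg kg-1, and the remaining agents were tested at 1.0, 3.0 and 10.0 mg kg-1.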

Assay [4] deals with Rattus norvegicus. Nature of the assay: Antihypertensive activity against desoxycortisone-induced hypertension in rat assessed as decrease in mean arterial blood pressure at 5 mg/kg, ip. The assay is classed as functional, Artery. The settings on record: route intraperitoneal.

Here are results for 10 compounds from ChEMBL document CHEMBL1156704, “Angiotensin II--AT1 receptor antagonists: design, synthesis and evaluation of substituted carboxamido benzimidazole derivatives” (Eur J Med Chem, 2008).

In the case of `CCCCc1nc2cc(NC(C)=O)ccc2n1Cc1ccc(-c2ccccc2C(=O)O)cc1`, in assay [1], the pA10 was found to be 5.9. Besides, in assay [2], the Kb is 0.01 µM. In addition, the Activity in assay [3] turned out to be 33.5 mmHg.
In turn, `CCCCc1nc2cc(N)ccc2n1Cc1ccc(-c2ccccc2C(=O)O)cc1` came in with a pA10 in assay [1] of 7. In addition, the Kb in assay [2] was 0.0158 µM. Also, the Activity in assay [3] amounted to 33.3 mmHg.
The corresponding values for `CCCCc1nc2cc(NC(=O)c3ccccc3Cl)ccc2n1Cc1ccc(-c2ccccc2C(=O)O)cc1` are 5.8, 0.316 µM and 20.3 mmHg.
`CCCCc1nc(Cl)c(CO)n1Cc1ccc(-c2ccccc2-c2nnn[nH]2)cc1` [LOSARTAN]: in assay [1], the pA10 came out at 6.5. Also, the Activity in assay [4] is recorded as 29.7 mmHg.
In assay [1], `CCCCc1nc2cc(NC(=O)CCC)ccc2n1Cc1ccc(-c2ccccc2C(=O)O)cc1` yielded a pA10 of 4.4. The Kb in assay [2] was 0.0794 µM. The Activity in assay [3] is given as 26.4 mmHg.
For `CCCCc1nc2cc(NC(=O)c3ccc(Cl)cc3)ccc2n1Cc1ccc(-c2ccccc2C(=O)O)cc1`, in that order: 5.4, 0.631 µM and 12 mmHg.
The corresponding values for `CCCCc1nc2cc(NC(=O)CC)ccc2n1Cc1ccc(-c2ccccc2C(=O)O)cc1` are 4.7, 0.02 µM and 36.2 mmHg.
As for `CCOc1nc2cccc(C(=O)O)c2n1Cc1ccc(-c2ccccc2-c2nnn[nH]2)cc1`, the pA10 in assay [1] was 7.1. Also, in assay [2], the Kb was 0.01 µM. Besides, the Activity in assay [4] was 31.8 mmHg.
The compound `CCCCc1nc2cc(NC(=O)c3ccccc3)ccc2n1Cc1ccc(-c2ccccc2C(=O)O)cc1` returned a pA10 in assay [1] of 6. The Kb in assay [2] was 0.251 µM. Further, the Activity in assay [3] turned out to be 19.8 mmHg.
In assay [1], `CCCCC(=O)Nc1ccc2c(c1)nc(CCCC)n2Cc1ccc(-c2ccccc2C(=O)O)cc1` came in with a pA10 of 3.7. For the same compound, the Kb in assay [2] is 0.398 µM. In addition, the Activity in assay [3] amounted to 21.7 mmHg.
